According to ChEMBL document CHEMBL1177673, “New 2-arylnaphthalenediols and triol inhibitors of HIV-1 integrase--discovery of a new polyhydroxylated antiviral agent” (Bioorg Med Chem, 2010):

Tests used:
[1] = Cytotoxicity gainst human HeLaP4 cells after 3 days by MTT assay; type: cell-based
[2] = Therapeutic index, ratio of CC50 for human HeLaP4 cells to EC50 for HIV1 […]; type: cell-based; conditions: read-out: Ratio CC50/EC50
[3] = test system: Human immunodeficiency virus 1; experiment: Antiviral activity against HIV1 […] in human HeLaP4 cells assessed as beta-galactosidase activity after 72 hrs; type: functional, organism-based; conditions: Human immunodeficiency virus 1, HeLaP4, 72 h
Procedure, shortened: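 Virus (HIV-1 pNL4-3) made by transfecting P4 cells with the genomic clone. Infected CEM4fx cells in triplicate grown with increasing drug concentrations for 3 days. Supernatants collected at 72 h were used to infect HeLa-CD4-β-gal (P4) reporter cells for 24 h. Cells were lysed (50 mM 2-mercaptoethanol, 10 mM MgSO4, 25 mM EDTA, 0.125% NP40), incubated with CPRG, and read at 570 nm. Replicates averaged.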

[4] = molecular target: Human immunodeficiency virus type 1 integrase (Human immunodeficiency virus 1, UniProt Q7ZJM1); experiment: Inhibition of HIV1 integrase after 1 hr by ELISA
Procedure, shortened: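 ELISA with annealed oligos (7 nM): a 3′-biotin strand and a 5′-digoxigenin complementary strand. Integrase was diluted in 750 mM NaCl, 10 mM Tris pH 7.6, 10% glycerol, 1 mM β-mercaptoethanol, 0.1 mg/mL BSA. Reaction in 10 mM MgCl₂, 5 mM DTT, 20 mM HEPES pH 7.5, 5% PEG, 15% DMSO, 1 h at 37 °C. Detection by immunosorbent assay on avidin-coated plates.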

[5] = Therapeutic index, ratio of CC50 for human MT4 cells to EC50 for HIV1 3B; type: cell-based; conditions: read-out: Ratio CC50/EC50
Procedure, shortened: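 MT-4 cells were infected with 100–300 CCID₅₀ of HIV-1 IIIB, with the CCID₅₀ titrated on MT-4 cells. Drugs were added as fivefold serial dilutions. Protection from virus-induced cytopathic effect was read by MTT reduction to formazan, giving EC₅₀, and CC₅₀ was determined in parallel.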

MT4 = experiment: Cytotoxicity gainst human MT4 cells after 3 days by MTT assay; type: cell-based; conditions: MT4, 72 h
Procedure, shortened: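 MT-4 cells in the MT-4/MTT format. CC50 determined in parallel with the antiviral EC50 using the MTT formazan read-out.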

[6] = test system: Human immunodeficiency virus 1; experiment: Antiviral activity against HIV1 3B infected in human MT4 cells assessed as inhibition of virus-induced cytopathic effect by MTT assay; type: functional; conditions: Human immunodeficiency virus 1, 3B
Procedure, shortened: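 HIV-1 IIIB stock titred on MT-4 cells to find CCID50. MT-4 cells infected with 100–300 CCID50 in the presence of fivefold serial drug dilutions. Protection from virus-induced cytopathic effect read by MTT reduction to formazan, measured spectrophotometrically. EC50 taken as the concentration giving 50% protection.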

Sequence of Human immunodeficiency virus type 1 integrase (Q7ZJM1 whole entry): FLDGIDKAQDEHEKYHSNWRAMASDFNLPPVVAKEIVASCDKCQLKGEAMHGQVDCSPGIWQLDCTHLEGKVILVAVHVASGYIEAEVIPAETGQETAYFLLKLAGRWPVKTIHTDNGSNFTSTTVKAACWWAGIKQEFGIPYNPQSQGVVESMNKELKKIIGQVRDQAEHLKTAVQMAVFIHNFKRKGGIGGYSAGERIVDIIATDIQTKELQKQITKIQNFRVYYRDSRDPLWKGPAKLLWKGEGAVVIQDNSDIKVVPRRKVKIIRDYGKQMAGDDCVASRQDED

Row | SMILES | IC50 [4] [µM] | other results
1 | Oc1ccc(-c2ccc3cc(O)c(O)cc3c2)cc1O | – | CC50 at 72 h [1]: 51 µM; selectivity ratio [2]: 5; EC50 [3]: 9.9 µM
2 | Oc1ccc(-c2ccc3c(O)c(O)ccc3c2)cc1 | 8.1 | –
3 | Oc1ccc2cc(-c3ccccc3C(F)(F)F)ccc2c1O | 6 | –
4 | Oc1ccc2cc(-c3cccc(C(F)(F)F)c3)ccc2c1O | 10 | –
5 | Oc1ccc2cc(-c3ccc(C(F)(F)F)cc3)ccc2c1O | 10 | –
6 | Oc1ccc2cc(-c3ccccc3F)ccc2c1O | 7.3 | –
7 | O=C1C(=O)c2cc(-c3cc(O)c(O)c(O)c3)ccc2C(Oc2c(O)cc(-c3ccc4cc(O)c(O)c(O)c4c3)cc2O)=C1O | 0.85 | CC50 at 72 h [1]: 85 µM; selectivity ratio [2]: 74; EC50 [3]: 1.15 µM; selectivity ratio [5]: 19
8 | Oc1ccc2cc(-c3cccc(F)c3)ccc2c1O | 9.6 | –
9 | Oc1ccc2cc(-c3ccc(F)cc3)ccc2c1O | 8 | –
10 | Oc1ccc(-c2ccc3c(O)c(O)ccc3c2)cc1O | 2.2 | CC50 at 72 h [1]: > 100 µM; EC50 [3]: 40 µM
11 | Oc1ccc2cc(-c3ccccc3)ccc2c1O | 6 | –
12 | Oc1ccccc1-c1ccc2c(O)c(O)ccc2c1 | 10 | –
13 | Oc1cccc(-c2ccc3c(O)c(O)ccc3c2)c1 | 4.8 | –
14 | Oc1cccc(-c2ccc3c(O)c(O)ccc3c2)c1O | 1 | CC50 at 72 h [1]: > 100 µM; EC50 [3]: > 100 µM
15 | Oc1cc(-c2ccc3cc(O)c(O)c(O)c3c2)cc(O)c1O | 0.5 | CC50 (MT4): > 1 µM; EC50 [6]: 1 µM
